In ChEMBL document CHEMBL2380270, “Radiosynthesis and first evaluation in mice of [(18)F]NS14490 for molecular imaging of α7 nicotinic acetylcholine receptors” (Bioorg Med Chem, 2013):

Assays:
Type in all cases: ADME, organism-based
[1] = system: Mus musculus; assay: Biodistribution in CD1 mouse small intestine at 200 to 300 kBq, iv measured at 15 mins by gamma counting analysis; details: in vivo, 0.25 h
Method in brief: (§1)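 Female CD-1 mice received 200–300 kBq [18F]radiotracer intravenously. Blood and urine were sampled under anaesthesia, then mice were killed by cervical dislocation at 5, 15, 30 or 60 min p.i. (n = 3; control at 60 min n = 7). Organs were removed and weighed, activity was gamma-counted, and uptake was expressed as % injected dose per g wet tissue.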

[2] = system: Kidney; assay: Biodistribution in CD1 mouse kidney at 200 to 300 kBq, iv measured at 5 mins by gamma counting analysis; details: in vivo
Method in brief: (§2)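 Female CD-1 mice, 200–300 kBq radiotracer given iv, n = 3 per time point. Animals anaesthetised for blood and urine sampling, then killed by cervical dislocation at 5, 15, 30 or 60 min p.i. Organs removed, weighed and gamma-counted; uptake expressed as % injected dose per g wet tissue.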

[3] = system: Pancreas; assay: Biodistribution in CD1 mouse pancreas at 200 to 300 kBq, iv measured at 60 mins by gamma counting analysis; details: in vivo, 1 h; method in brief: as §1
[4] = system: Mus musculus; assay: Biodistribution in CD1 mouse small intestine at 200 to 300 kBq, iv measured at 60 mins by gamma counting analysis in presence of SSR180711; details: in vivo, 1 h
Method in brief: (§3)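 Blocking design in female CD-1 mice, n = 7 per group. The blocker was given at 10 mg kg^-1 i.p. in 0.9% saline 10 min before i.v. 200–300 kBq [18F]radiotracer. Mice were killed at 60 min p.i. and organs weighed and gamma-counted as % ID per g wet weight. Blocked groups were compared with controls by two-tailed independent Student's t test.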

[5] = system: Mus musculus; assay: Biodistribution in CD1 mouse thymus at 200 to 300 kBq, iv measured at 60 mins by gamma counting analysis; details: in vivo, 1 h
Method in brief: (§4)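 Female CD-1 mice given 200–300 kBq tracer intravenously. Animals anaesthetised for blood and urine sampling, then killed by cervical dislocation at 5, 15, 30 or 60 min (n = 3 per time; n = 7 at 60 min). Organs removed and weighed, activity gamma-counted, expressed as % injected dose per g wet weight. Blocking arm: 10 mg/kg i.p. in 0.9% saline, 10 min before tracer; two-tailed unpaired t test versus control.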

[6] = system: Brain; assay: Biodistribution in CD1 mouse brain at 200 to 300 kBq, iv measured at 30 mins by gamma counting analysis; details: in vivo, 0.5 h; method in brief: as §2
[7] = system: Pancreas; assay: Biodistribution in CD1 mouse pancreas at 200 to 300 kBq, iv measured at 30 mins by gamma counting analysis; details: in vivo, 0.5 h; method in brief: as §1
[8] = system: Liver; assay: Biodistribution in CD1 mouse liver at 200 to 300 kBq, iv measured at 60 mins by gamma counting analysis; details: in vivo, 1 h; method in brief: as §1
[9] = system: Kidney; assay: Biodistribution in CD1 mouse kidney at 200 to 300 kBq, iv measured at 60 mins by gamma counting analysis in presence of SSR180711; details: in vivo, 1 h
Method in brief: (§5)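 Blocking study in female CD-1 mice, n = 7 per blocker, with a matching control group. SSR180711 or NS6740 given at 10 mg kg⁻¹ ip in 0.9% saline 10 min before iv radiotracer (200–300 kBq). Organs taken at 60 min p.i., weighed and gamma-counted; uptake as % ID per g wet weight. Compared with control by two-tailed independent Student's t test.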

[10] = system: Stomach; assay: Biodistribution in CD1 mouse stomach at 200 to 300 kBq, iv measured at 15 mins by gamma counting analysis; details: in vivo, 0.25 h; method in brief: as §1
[11] = system: Spleen; assay: Biodistribution in CD1 mouse spleen at 200 to 300 kBq, iv measured at 60 mins by gamma counting analysis; details: in vivo, 1 h; method in brief: as §1
[12] = system: Brain; assay: Biodistribution in CD1 mouse brain at 200 to 300 kBq, iv measured at 60 mins by gamma counting analysis; details: in vivo, 1 h; method in brief: as §2
[13] = system: Lung; assay: Biodistribution in CD1 mouse lung at 200 to 300 kBq, iv measured at 30 mins by gamma counting analysis; details: in vivo, 0.5 h; method in brief: as §1
[14] = system: Lung; assay: Biodistribution in CD1 mouse lung at 200 to 300 kBq, iv measured at 60 mins by gamma counting analysis in presence of SSR180711; details: in vivo, 1 h; method in brief: as §3
[15] = system: Spleen; assay: Biodistribution in CD1 mouse spleen at 200 to 300 kBq, iv measured at 5 mins by gamma counting analysis; details: in vivo; method in brief: as §1
[16] = system: Mus musculus; assay: Biodistribution in CD1 mouse thymus at 200 to 300 kBq, iv measured at 60 mins by gamma counting analysis in presence of SSR180711; details: in vivo, 1 h; method in brief: as §4
[17] = Biodistribution in CD1 mouse urine at 200 to 300 kBq, iv measured at 30 mins by gamma counting analysis; details: in vivo, 0.5 h; method in brief: as §4
[18] = system: Blood; assay: Biodistribution in CD1 mouse blood at 200 to 300 kBq, iv measured at 5 mins by gamma counting analysis; details: in vivo; method in brief: as §2
[19] = Biodistribution in CD1 mouse urine at 200 to 300 kBq, iv measured at 15 mins by gamma counting analysis; details: in vivo, 0.25 h; method in brief: as §4
[20] = system: Zone of skin; assay: Biodistribution in CD1 mouse skin at 200 to 300 kBq, iv measured at 15 mins by gamma counting analysis; details: in vivo, 0.25 h; method in brief: as §1
[21] = system: Lung; assay: Biodistribution in CD1 mouse lung at 200 to 300 kBq, iv measured at 5 mins by gamma counting analysis; details: in vivo; method in brief: as §1
[22] = system: Mus musculus; assay: Biodistribution in CD1 mouse large intestine at 200 to 300 kBq, iv measured at 60 mins by gamma counting analysis in presence of SSR180711; details: in vivo, 1 h; method in brief: as §5
[23] = system: Blood; assay: Biodistribution in CD1 mouse blood at 200 to 300 kBq, iv measured at 15 mins by gamma counting analysis; details: in vivo, 0.25 h; method in brief: as §2
[24] = system: Urinary bladder; assay: Biodistribution in CD1 mouse bladder at 200 to 300 kBq, iv measured at 15 mins by gamma counting analysis; details: in vivo, 0.25 h; method in brief: as §2
[25] = system: Blood; assay: Biodistribution in CD1 mouse blood at 200 to 300 kBq, iv measured at 30 mins by gamma counting analysis; details: in vivo, 0.5 h; method in brief: as §2

Compound: O=C(Oc1ccc(Br)cc1)N1CCN2CCC1CC2 [SSR180711]
- Drug uptake [1]: 6.72 % ID/g
- Drug uptake [2]: 10.6 % ID/g
- Drug uptake [3]: 3.12 % ID/g
- Drug uptake [4]: 15.9 % ID/g
- Drug uptake [5]: 2.75 % ID/g
- Drug uptake [6]: 0.18 % ID/g
- Drug uptake [7]: 4.2 % ID/g
- Drug uptake [8]: 7.79 % ID/g
- Drug uptake [9]: 10.5 % ID/g
- Drug uptake [10]: 5.45 % ID/g
- Drug uptake [11]: 7.46 % ID/g
- Drug uptake [12]: 0.18 % ID/g
- Drug uptake [13]: 6.78 % ID/g
- Drug uptake [14]: 4.41 % ID/g
- Drug uptake [15]: 4.22 % ID/g
- Drug uptake [16]: 2.47 % ID/g
- Drug uptake [17]: 123 % ID/g
- Drug uptake [18]: 1.6 % ID/g
- Drug uptake [19]: 122 % ID/g
- Drug uptake [20]: 1.4 % ID/g
- Drug uptake [21]: 8.48 % ID/g
- Drug uptake [22]: 5.46 % ID/g
- Drug uptake [23]: 1.25 % ID/g
- Drug uptake [24]: 2.19 % ID/g
- Drug uptake [25]: 1.01 % ID/g
